# Test results taken from paper PMC3590845 (Bioorganic & medicinal chemistry, 2012).
# Experiments:
# [1] = GSH-activated NO release by chemiluminescence; assay type: physicochemical; settings: 4 mM GSH; for NO release on reaction with GSH (in words): chemiluminescence assay; for NO yield (mol)/mol of compound mean (SE): pH 7.4 phosphate buffer, 37 °C
# Summary of the method: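 Pre-warmed (37 °C) pH 7.4 phosphate buffer with 4 mM GSH was sparged with inert gas until the detector response was steady. Test compound was then injected to start the reaction, and NO release was followed over time. The integrated release curve gave mol NO released per mol compound.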
# [2] = test system: H1703 cells; test: In vitro metabolism in cells followed by LC/MS; assay type: in vitro ADME, human; settings: compound 12 at 5 μM for 5, 30 and 60 min
# Summary of the method: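 H1703 cells were plated in flasks, incubated overnight at 37 °C, then exposed to test compound. At each time point, cells were scraped into 10 mM HCl and lysed by freeze–thaw, then 5-sulfosalicylic acid was added. After spinning at 8000×g for 10 min, supernatants were run on C18 LC/MS (APCI positive ions, water/acetonitrile/0.1% formic acid gradient). Parent and arylated-GSH ions were tracked as extracted ion chromatograms.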
# [3] = test system: H1703 cells xenografted in athymic mice; test: H1703 xenograft in athymic mice; assay type: in vivo; settings: 20 μmol/kg ip, five times a week for four weeks
# Summary of the method: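 H1703 cells (5 × 10^6) were injected s.c. into one flank of 7-week-old female athymic NCr-nu/nu mice. Dosing started once tumors reached 2 × 2 × 2 mm3, typically after four weeks. Test compound was given as Pluronic P123 micelles, and controls received vehicle (2.25% Pluronic P123 in PBS) ip. Body weights were recorded three times weekly.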
# [4] = test system: H1703 cells; test: Western blot of stress signaling and apoptosis; assay type: cell-based, human; settings: 1 μM
# Summary of the method: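 After treatment of H1703 cells, lysates were immunoblotted for caspase 3, caspase 7, PARP, phospho-SAPK/JNK, phospho-c-jun and ATF3. PARP was scored as the full-length band versus the 89-kDa cleaved fragment.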
Compound,NO release on reaction with GSH (in words) [1],NO yield (mol)/mol of compound mean (SE) [1],Decomposition / metabolic turnover in cells [2],Body weights [3],ATF3 level [4],Apoptosis (cleavage of PARP and caspases 3 and 7) [4],SAPK/JNK stress signaling pathway ([4]; phosphorylation of SAPK/JNK and c-jun after 4 h)
"CCOC(=O)N1CCCN(/[N+]([O-])=N/Oc2ccc([N+](=O)[O-])cc2[N+](=O)[O-])CC1 [Compound 2, reference compound]",,2.00 (0.04) mol/mol of compound,,,,,
"CCOC(=O)N1CCN(/[N+]([O-])=N/Oc2ccc([N+](=O)[O-])cc2[N+](=O)[O-])CC1 [JS-K, reference compound]",,1.96 (0.03) mol/mol of compound,near complete metabolic turnover of JS-K in as few as ten minutes,,,,
CCOC(=O)N1CCN(/[N+]([O-])=N/Oc2ccc([N+](=O)[O-])cc2C#N)CC1 [Compound 12],essentially quantitative amounts of NO,2.04 (0.01) mol/mol of compound,over 1 h,did not affect body weights,upregulated,activated within 4 h,activated

# Second part, led by results:
NO release on reaction with GSH (in words) [1],NO yield (mol)/mol of compound mean (SE) [1],Compound,Decomposition / metabolic turnover in cells [2],Body weights [3],ATF3 level [4],Apoptosis (cleavage of PARP and caspases 3 and 7) [4],SAPK/JNK stress signaling pathway ([4]; phosphorylation of SAPK/JNK and c-jun after 4 h)
essentially quantitative amounts of NO,2.02 (0.06) mol/mol of compound,CCOC(=O)N1CCN(/[N+]([O-])=N/Oc2ccc(C#N)cc2[N+](=O)[O-])CC1 [Compound 13],,,,,
essentially quantitative amounts of NO,2.01 (0.03) mol/mol of compound,CCOC(=O)N1CCCN(/[N+]([O-])=N/Oc2ccc([N+](=O)[O-])cc2C#N)CC1 [Compound 15],,,,,
essentially quantitative amounts of NO,1.96 (0.04) mol/mol of compound,CCOC(=O)N1CCCN(/[N+]([O-])=N/Oc2ccc(C#N)cc2[N+](=O)[O-])CC1 [Compound 16],,,,,
